Test results published in ChEMBL document CHEMBL1137240, “Conjugation of adenosine and hexa-(D-arginine) leads to a nanomolar bisubstrate-analog inhibitor of basophilic protein kinases” (J Med Chem, 2006).

Columns and labels:
[1] = biological target: MAP/microtubule affinity-regulating kinase 3 (Homo sapiens) (UniProt P27448); assay: Percent residual activity, relative to control, of MARK3 at 1uM concentration of inhibitor in presence of 5uM ATP
Method in brief: (§1)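 It is expressed as percent of activity in control incubations without inhibitor, as the mean of duplicate determinations. The protocol follows earlier published panel methods.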

[2] = biological target: MAP kinase-activated protein kinase 2 (Homo sapiens) (UniProt P49137); assay: Percent residual activity, relative to control, of MAPKAP-K2 at 1 uM concentration of inhibitor in presence of 20 uM ATP; method in brief: as §1
Chain of MAP kinase-activated protein kinase 2 (Homo sapiens) (P49137 whole entry, looked up): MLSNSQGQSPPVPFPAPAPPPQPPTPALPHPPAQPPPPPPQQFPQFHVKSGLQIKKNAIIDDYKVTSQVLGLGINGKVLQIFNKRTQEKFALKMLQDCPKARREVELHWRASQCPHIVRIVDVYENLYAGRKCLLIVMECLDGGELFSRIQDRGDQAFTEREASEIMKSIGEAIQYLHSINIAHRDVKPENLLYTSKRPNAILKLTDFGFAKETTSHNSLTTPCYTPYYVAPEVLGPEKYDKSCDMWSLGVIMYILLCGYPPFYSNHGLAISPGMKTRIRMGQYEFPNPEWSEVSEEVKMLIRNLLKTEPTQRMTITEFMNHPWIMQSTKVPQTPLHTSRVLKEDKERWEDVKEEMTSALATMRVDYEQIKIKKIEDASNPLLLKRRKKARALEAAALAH

[3] = biological target: Serine/threonine-protein kinase Nek2 (Homo sapiens) (UniProt P51955); assay: Percent residual activity, relative to control, of NEK2a at 1 uM concentration of inhibitor in presence of 50 uM ATP; method in brief: as §1
[4] = biological target: Cyclin-dependent kinase 2/cyclin A (Homo sapiens) (UniProt P24941+P20248+P78396); assay: Percent residual activity, relative to control, of CDK2 (with cyclin A) at 1 uM concentration of inhibitor in presence of 20 uM ATP; type: protein-complex assay; method in brief: as §1
[5] = biological target: Mitogen-activated protein kinase 11 (Homo sapiens) (UniProt Q15759); assay: Percent residual activity, relative to control, of SAPK2b/p38ss2 at 1 uM concentration of inhibitor in presence of 20 uM ATP; method in brief: as §1
Chain of Mitogen-activated protein kinase 11 (Homo sapiens) (Q15759 whole entry): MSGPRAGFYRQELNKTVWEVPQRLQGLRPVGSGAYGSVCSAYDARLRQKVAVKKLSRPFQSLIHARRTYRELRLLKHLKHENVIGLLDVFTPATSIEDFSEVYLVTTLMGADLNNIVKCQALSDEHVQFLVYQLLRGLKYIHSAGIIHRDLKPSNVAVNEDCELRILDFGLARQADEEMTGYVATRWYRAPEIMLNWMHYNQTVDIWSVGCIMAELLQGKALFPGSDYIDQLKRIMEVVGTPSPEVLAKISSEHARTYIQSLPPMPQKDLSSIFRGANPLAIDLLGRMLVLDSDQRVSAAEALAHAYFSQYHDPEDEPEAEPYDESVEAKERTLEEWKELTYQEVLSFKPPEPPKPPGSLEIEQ

[6] = biological target: Mitogen-activated protein kinase 15 (Homo sapiens) (UniProt Q8TD08); assay: Percent residual activity, relative to control, of ERK8 at 1 uM concentration of inhibitor in presence of 5 uM ATP; method in brief: as §1
Chain of Mitogen-activated protein kinase 15 (Homo sapiens) (Q8TD08 whole entry): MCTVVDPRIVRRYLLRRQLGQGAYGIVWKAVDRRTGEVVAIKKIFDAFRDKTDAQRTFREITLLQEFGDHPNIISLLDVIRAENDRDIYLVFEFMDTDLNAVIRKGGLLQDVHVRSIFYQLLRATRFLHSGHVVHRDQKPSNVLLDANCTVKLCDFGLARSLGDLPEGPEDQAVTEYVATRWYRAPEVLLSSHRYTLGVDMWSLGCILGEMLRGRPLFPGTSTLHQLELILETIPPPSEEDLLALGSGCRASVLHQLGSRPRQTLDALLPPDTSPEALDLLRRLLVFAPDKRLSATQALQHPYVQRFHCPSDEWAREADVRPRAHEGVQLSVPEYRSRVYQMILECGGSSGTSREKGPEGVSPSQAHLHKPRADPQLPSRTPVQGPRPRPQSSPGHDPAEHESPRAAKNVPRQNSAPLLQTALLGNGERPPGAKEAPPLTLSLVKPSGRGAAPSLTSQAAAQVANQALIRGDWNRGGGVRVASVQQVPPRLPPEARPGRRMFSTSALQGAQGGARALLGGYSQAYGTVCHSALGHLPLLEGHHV

[7] = biological target: Serine/threonine-protein kinase pim-2 (Homo sapiens) (UniProt Q9P1W9); assay: Percent residual activity, relative to control, of PIM2 at 1uM concentration of inhibitor in presence of 5uM ATP; method in brief: as §1
[8] = biological target: Tyrosine-protein kinase CSK (Homo sapiens) (UniProt P41240); assay: Percent residual activity, relative to control, of CSK at 1 uM concentration of inhibitor in presence of 20 uM ATP; method in brief: as §1
[9] = biological target: RAC-alpha serine/threonine-protein kinase (Homo sapiens) (UniProt P31749); assay: Percent residual activity, relative to control, of PKB alpha (no ph) at 1 uM concentration of inhibitor in presence of 5 uM ATP; method in brief: as §1
[10] = biological target: Lymphokine-activated killer T-cell-originated protein kinase (Homo sapiens) (UniProt Q96KB5); assay: Percent residual activity, relative to control, of PBK at 1uM concentration of inhibitor in presence of 50uM ATP; method in brief: as §1
Chain of Lymphokine-activated killer T-cell-originated protein kinase (Homo sapiens) (Q96KB5 whole entry): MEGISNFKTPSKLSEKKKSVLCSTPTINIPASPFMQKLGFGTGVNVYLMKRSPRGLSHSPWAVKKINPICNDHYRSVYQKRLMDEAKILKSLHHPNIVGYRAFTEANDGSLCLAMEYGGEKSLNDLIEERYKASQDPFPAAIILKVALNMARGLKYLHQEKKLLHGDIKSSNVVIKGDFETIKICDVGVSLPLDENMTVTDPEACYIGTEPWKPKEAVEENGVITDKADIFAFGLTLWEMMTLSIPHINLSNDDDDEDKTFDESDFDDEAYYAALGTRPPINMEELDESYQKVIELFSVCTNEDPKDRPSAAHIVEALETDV

[11] = biological target: Serine/threonine-protein kinase N2 (Homo sapiens) (UniProt Q16513); assay: Percent residual activity, relative to control, of PRK2 at 1 uM concentration of inhibitor in presence of 5 uM ATP; method in brief: as §1
[12] = biological target: c-Jun N-terminal kinase, JNK (Homo sapiens) (UniProt P45983+P53779+P45984); assay: Percent residual activity, relative to control, of JNK/SAPK1c at 1 uM concentration of inhibitor in presence of 20 uM ATP; type: protein assay; method in brief: as §1
[13] = biological target: Mitogen-activated protein kinase 1 (Homo sapiens) (UniProt P28482); assay: Percent residual activity, relative to control, of MAPK2/ERK2 at 1 uM concentration of inhibitor in presence of 50 uM ATP; method in brief: as §1
Chain of Mitogen-activated protein kinase 1 (Homo sapiens) (P28482 whole entry): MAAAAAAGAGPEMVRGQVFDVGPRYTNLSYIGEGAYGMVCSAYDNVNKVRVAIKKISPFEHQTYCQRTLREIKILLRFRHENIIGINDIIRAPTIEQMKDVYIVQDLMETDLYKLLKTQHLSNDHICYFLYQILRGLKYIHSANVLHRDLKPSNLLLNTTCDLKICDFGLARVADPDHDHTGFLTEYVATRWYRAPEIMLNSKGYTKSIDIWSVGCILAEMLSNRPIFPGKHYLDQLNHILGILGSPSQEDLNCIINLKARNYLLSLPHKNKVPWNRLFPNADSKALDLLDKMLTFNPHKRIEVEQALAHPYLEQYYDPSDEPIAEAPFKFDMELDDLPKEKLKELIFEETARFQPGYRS

[14] = biological target: Casein kinase I (Homo sapiens) (UniProt Q9HCP0+P78368+P48730+P49674+P48729); assay: Percent residual activity, relative to control, of CK1 at 1 uM concentration of inhibitor in presence of 20 uM ATP; type: protein assay; method in brief: as §1
[15] = biological target: Aurora kinase B (Homo sapiens) (UniProt Q96GD4); assay: Percent residual activity, relative to control, of Aurora-B at 1 uM concentration of inhibitor in presence of 20 uM ATP; method in brief: as §1
[16] = biological target: Serine/threonine-protein kinase Nek6 (Homo sapiens) (UniProt Q9HC98); assay: Percent residual activity, relative to control, of NEK6 at 1 uM concentration of inhibitor in presence of 50 uM ATP; method in brief: as §1
Chain of Serine/threonine-protein kinase Nek6 (Homo sapiens) (Q9HC98 whole entry): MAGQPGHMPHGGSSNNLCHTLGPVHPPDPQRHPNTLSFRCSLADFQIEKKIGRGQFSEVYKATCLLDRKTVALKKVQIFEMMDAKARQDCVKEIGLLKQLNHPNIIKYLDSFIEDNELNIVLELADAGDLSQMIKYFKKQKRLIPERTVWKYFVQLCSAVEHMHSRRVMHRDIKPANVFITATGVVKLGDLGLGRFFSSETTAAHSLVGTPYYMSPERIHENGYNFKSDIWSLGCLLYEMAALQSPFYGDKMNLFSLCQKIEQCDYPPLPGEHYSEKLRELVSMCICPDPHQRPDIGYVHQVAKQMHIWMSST

[17] = biological target: Mitogen-activated protein kinase 14 (Homo sapiens) (UniProt Q16539); assay: Percent residual activity, relative to control, of SAPK2a/p38 at 1 uM concentration of inhibitor in presence of 50 uM ATP; method in brief: as §1
Chain of Mitogen-activated protein kinase 14 (Homo sapiens) (Q16539 whole entry): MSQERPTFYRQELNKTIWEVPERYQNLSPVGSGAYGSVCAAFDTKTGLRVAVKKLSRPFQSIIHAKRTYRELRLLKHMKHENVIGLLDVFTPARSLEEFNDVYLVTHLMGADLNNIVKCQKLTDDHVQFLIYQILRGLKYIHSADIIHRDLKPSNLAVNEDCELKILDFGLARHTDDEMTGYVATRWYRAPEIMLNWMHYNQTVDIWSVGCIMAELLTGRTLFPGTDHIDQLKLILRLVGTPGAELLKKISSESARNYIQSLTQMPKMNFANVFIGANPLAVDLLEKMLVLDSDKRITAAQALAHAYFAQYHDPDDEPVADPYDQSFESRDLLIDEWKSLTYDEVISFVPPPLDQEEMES

[18] = biological target: Proto-oncogene tyrosine-protein kinase Src (Homo sapiens) (UniProt P12931); assay: Percent residual activity, relative to control, of Src at 1 uM concentration of inhibitor in presence of 50 uM ATP
Method in brief: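 Methods followed an earlier description. Activity is given as percent residual activity relative to control incubations with the inhibitor omitted. Values are means of duplicate determinations.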

[19] = biological target: Serine/threonine-protein kinase Chk2 (Homo sapiens) (UniProt O96017); assay: Percent residual activity, relative to control, of CHK2 at 1uM concentration of inhibitor in presence of 20uM ATP; method in brief: as §1
Chain of Serine/threonine-protein kinase Chk2 (Homo sapiens) (O96017 whole entry): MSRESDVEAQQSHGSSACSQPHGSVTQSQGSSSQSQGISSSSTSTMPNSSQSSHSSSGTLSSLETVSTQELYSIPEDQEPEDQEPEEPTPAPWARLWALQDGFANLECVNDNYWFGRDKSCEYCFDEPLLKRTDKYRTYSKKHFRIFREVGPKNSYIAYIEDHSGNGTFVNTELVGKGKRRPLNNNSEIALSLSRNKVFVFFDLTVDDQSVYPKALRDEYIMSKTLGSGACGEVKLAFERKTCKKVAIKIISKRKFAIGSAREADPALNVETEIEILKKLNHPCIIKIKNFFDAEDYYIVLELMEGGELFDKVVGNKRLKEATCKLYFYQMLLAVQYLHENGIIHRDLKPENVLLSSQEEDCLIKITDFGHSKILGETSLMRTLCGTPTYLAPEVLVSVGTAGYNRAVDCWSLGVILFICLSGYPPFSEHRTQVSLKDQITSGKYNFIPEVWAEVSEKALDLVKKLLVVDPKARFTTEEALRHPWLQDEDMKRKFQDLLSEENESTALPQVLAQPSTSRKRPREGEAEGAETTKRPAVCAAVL

[20] = biological target: Dual specificity tyrosine-phosphorylation-regulated kinase 1A (Homo sapiens) (UniProt Q13627); assay: Percent residual activity, relative to control, of DYRK1a at 1 uM concentration of inhibitor in presence of 50 uM ATP; method in brief: as §1
[21] = biological target: Serine/threonine-protein kinase 3 (Homo sapiens) (UniProt Q13188); assay: Percent residual activity, relative to control, of MST2 at 1 uM concentration of inhibitor in presence of 20 uM ATP; method in brief: as §1
Chain of Serine/threonine-protein kinase 3 (Homo sapiens) (Q13188 whole entry): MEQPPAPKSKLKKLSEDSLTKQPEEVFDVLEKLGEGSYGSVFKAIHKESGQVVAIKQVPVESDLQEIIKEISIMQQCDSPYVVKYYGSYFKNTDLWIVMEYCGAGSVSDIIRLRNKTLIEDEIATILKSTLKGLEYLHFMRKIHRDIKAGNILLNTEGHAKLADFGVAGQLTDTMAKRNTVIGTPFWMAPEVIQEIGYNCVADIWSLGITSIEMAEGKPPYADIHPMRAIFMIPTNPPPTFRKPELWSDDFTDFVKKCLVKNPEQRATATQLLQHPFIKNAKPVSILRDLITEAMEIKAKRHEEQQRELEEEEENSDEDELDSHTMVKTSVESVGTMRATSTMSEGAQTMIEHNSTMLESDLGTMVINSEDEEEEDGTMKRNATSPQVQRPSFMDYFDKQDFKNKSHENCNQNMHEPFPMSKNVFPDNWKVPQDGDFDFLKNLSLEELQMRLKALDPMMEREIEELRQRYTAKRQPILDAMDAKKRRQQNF

[22] = biological target: Tyrosine-protein kinase Lck (Homo sapiens) (UniProt P06239); assay: Percent residual activity, relative to control, of Lck at 1uM concentration of inhibitor in presence of 50uM ATP; method in brief: as §1
[23] = biological target: Mitogen-activated protein kinase 12 (Homo sapiens) (UniProt P53778); assay: Percent residual activity, relative to control, of SAPK3/p38 gamma at 1 uM concentration of inhibitor in presence of 5 uM ATP; method in brief: as §1
[24] = biological target: MAP kinase-interacting serine/threonine-protein kinase 1 (Homo sapiens) (UniProt Q9BUB5); assay: Percent residual activity, relative to control, of MNK1 at 1 uM concentration of inhibitor in presence of 50 uM ATP; method in brief: as §1
Chain of MAP kinase-interacting serine/threonine-protein kinase 1 (Homo sapiens) (Q9BUB5 whole entry, looked up): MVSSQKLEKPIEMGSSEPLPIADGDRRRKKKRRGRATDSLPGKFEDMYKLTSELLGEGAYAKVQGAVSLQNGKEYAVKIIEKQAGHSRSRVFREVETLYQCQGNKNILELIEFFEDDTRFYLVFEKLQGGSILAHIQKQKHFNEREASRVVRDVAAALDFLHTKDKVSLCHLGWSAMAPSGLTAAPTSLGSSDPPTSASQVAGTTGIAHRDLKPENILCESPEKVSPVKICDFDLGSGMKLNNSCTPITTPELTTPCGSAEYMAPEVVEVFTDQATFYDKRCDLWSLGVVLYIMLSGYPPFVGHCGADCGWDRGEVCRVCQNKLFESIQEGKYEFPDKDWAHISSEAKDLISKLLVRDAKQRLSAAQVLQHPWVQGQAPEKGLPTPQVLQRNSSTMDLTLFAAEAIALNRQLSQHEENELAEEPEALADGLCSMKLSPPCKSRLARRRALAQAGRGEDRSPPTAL

[25] = biological target: Ribosomal protein S6 kinase alpha-1 (Homo sapiens) (UniProt Q15418); assay: Percent residual activity, relative to control, of MAPKAP-K1a/Rsk1 at 1 uM concentration of inhibitor in presence of 50 uM ATP; method in brief: as §1
Chain of Ribosomal protein S6 kinase alpha-1 (Homo sapiens) (Q15418 whole entry): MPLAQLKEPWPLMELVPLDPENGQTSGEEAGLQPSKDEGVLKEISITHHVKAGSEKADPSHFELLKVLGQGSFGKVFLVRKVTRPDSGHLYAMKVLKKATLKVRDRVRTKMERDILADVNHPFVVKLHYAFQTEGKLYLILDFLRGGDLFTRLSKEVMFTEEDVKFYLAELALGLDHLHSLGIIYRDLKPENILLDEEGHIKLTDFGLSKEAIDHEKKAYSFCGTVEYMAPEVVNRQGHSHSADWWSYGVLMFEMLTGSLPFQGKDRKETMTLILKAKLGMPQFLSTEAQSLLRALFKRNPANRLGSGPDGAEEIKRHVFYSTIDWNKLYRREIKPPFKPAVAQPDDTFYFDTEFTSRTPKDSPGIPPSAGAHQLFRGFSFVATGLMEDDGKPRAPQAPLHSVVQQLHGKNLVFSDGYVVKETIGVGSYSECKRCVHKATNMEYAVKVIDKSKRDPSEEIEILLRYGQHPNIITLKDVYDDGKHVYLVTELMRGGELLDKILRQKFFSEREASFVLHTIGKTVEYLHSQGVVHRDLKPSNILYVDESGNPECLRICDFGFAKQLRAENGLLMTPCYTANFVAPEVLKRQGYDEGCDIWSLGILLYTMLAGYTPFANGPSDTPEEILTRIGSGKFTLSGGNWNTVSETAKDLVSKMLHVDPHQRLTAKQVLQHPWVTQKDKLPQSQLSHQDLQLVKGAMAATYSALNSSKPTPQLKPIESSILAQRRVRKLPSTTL

N=C(N)NCCC[C@@H](NC(=O)[C@@H](CCCNC(=N)N)NC(=O)[C@@H](CCCNC(=N)N)NC(=O)[C@@H](CCCNC(=N)N)NC(=O)[C@@H](CCCNC(=N)N)NC(=O)[C@@H](CCCNC(=N)N)NC(=O)CCCCCNC(=O)[C@H]1O[C@@H](n2cnc3c(N)ncnc32)[C@H](O)[C@@H]1O)C(N)=O
Activity [1]: 40%
Activity [2]: 85%
Activity [3]: 82%
Activity [4]: 88%
Activity [5]: 85%
Activity [6]: 50%
Activity [7]: 38%
Activity [8]: 48%
Activity [9]: 2%
Activity [10]: 88%
Activity [11]: 2%
Activity [12]: 70%
Activity [13]: 100%
Activity [14]: 106%
Activity [15]: 103%
Activity [16]: 94%
Activity [17]: 79%
Activity [18]: 84%
Activity [19]: 14%
Activity [20]: 72%
Activity [21]: 77%
Activity [22]: 70%
Activity [23]: 111%
Activity [24]: 102%
Activity [25]: 28%
